Sampled rows, rich in hits. Any-hit rate of the full collection: about 2.6%.
GSIS activator: GLuc luminescence reporter in INS-1E cells, primary screen for activators of glucose-dependent secretion of insulin. hit rate 0.61% among 370,000. AID 743287. INS-1E GLuc reporter insulin secretion, 2-3 h. activation, % at 16.6 µM;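 active = lowest replicate activation of at least 40%, so every replicate reaches that level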
AF4-AF9 inh: blocks AF4 peptide binding to human AF9. P42568. AlphaScreen, biotin-AF4 peptide binding to FLAG-AF9. inhibition, % at 10 µM. hit rate 0.47% among 350,000. AID 651704;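 active = every replicate reaching a set inhibition limit, whatever the replicate mean, cut at about 25% in these data; inconclusive = mean inhibition reaches that limit but some replicates miss it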
Target sequence (P42568 whole entry, looked up): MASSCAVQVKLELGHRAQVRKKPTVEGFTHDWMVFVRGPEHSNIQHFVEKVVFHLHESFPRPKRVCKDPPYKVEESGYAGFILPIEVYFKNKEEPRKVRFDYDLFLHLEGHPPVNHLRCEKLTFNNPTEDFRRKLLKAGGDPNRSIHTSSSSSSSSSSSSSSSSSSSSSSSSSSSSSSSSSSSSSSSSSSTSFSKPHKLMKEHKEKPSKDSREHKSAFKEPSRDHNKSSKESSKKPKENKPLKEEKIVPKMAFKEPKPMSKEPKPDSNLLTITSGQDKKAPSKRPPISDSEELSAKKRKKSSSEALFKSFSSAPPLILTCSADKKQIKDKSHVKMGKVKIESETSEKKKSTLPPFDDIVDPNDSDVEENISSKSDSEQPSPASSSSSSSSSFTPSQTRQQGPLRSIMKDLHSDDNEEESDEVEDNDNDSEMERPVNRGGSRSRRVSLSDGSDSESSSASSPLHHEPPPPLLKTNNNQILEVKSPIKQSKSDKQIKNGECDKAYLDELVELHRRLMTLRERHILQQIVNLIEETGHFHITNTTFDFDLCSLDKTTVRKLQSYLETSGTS
E-sel inducer: E-selectin induction on HUVECs. P16581. HUVEC E-selectin immunofluorescence imaging; normalized: neutral wells 0, TNF-alpha wells 100. activation, % at 7.58 µM. hit rate 0.37% among 260,000. AID 686992;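 active = mean E-selectin-positive cell signal at least 10% of the positive control, reached in at least 60% of replicates, without over 20% cell loss; inconclusive = no rule given, readout overlaps actives, possibly toxicity-flagged; inactive = the rest, including those meeting only one limit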
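Test system: HUVEC; input: 3,000 HUVEC/well; measured by: immunofluorescence imaging; read-out: % PE-positive cells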
Ecoli rRNA inh: inhibits bacterial ribosomal RNA function over humanized ribosomes; GFP signal change (wild-type ribosome), % (concentration not given with the values); E. coli WT GFP vs humanized-ribosome RFP mutants, fluorescence, 24 h; active compounds read low; DMSO median 0, no signal -100; hit rate 1.6% among 350,000;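 active = significant combined selectivity score with lowered wild-type GFP, culture density cut under 30%, mutant RFP and density less affected; inactive = any of these conditions unmet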
RAD54 branch: RAD54 (human) branch migration inhibition | Q92698 | RAD54 Holliday junction branch migration, FAM/BHQ fluorescence | inhibition, % at 10.4 µM | hit rate 0.14% among 360,000 | AID 602329;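 active = mean normalized replicate activity at least 40 and at least half of replicates scoring 40 or more; inconclusive = only one of the two criteria met; inactive = mean below 40 and under half of replicates reaching 40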;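 also: inhibitors cause a drop in the FAM fluorescence signal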
RAD52 anneal inh: blocks human RAD52 DNA annealing; recombinant RAD52 DNA annealing, FRET fluorescence; inhibition, % at 18.7 µM; hit rate 0.46% among 360,000;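 active = every replicate showing at least 50% inhibition; inconclusive = mean inhibition at least 50% but not in every replicate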
AlphaScreen intf: AlphaScreen signal interference counter-screen hit. signal luminescence. AC50, µM (titrated, usually from 12 µM). AID 720494. shares compounds with AF4-AF9 inh. hit rate 45% among 530; cut-off not given, nearly all actives have AC50 up to about 14 µM
DNA binder FP: binds DNA, flagging false RAD52 inhibitor hits; shares compounds with RAD52 anneal inh; Salmon sperm DNA/acridine orange FP displacement, DNA binding; AC50, µM; hit rate 8% among 1,000; AID 652128;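 active = fitted half-maximal concentration for signal loss at or below twice the highest dose tested, in every separate run, actives reach about 64 µM in these data; inconclusive = runs disagree, or flat partial signal loss, or poor fit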
Each line names hits and unclear results; the compound was inactive in the other large screens (follow-up assays come after a bar, where shown).

Oc1ccccc1C=NCCCCCCN=Cc1ccccc1O	AF4-AF9 inh 39, RAD52 anneal inh 59 | AlphaScreen intf inactive | DNA binder FP inactive
Oc1c(CN2CCCCC2)ccc2cccnc12	Ecoli rRNA inh -13, RAD52 anneal inh 63 | DNA binder FP inactive
COc1cccc(-c2nc(N3CCN(C)CC3)c3ccccc3n2)c1O	Ecoli rRNA inh -23, RAD52 anneal inh 87 (no result: E-sel inducer, RAD54 branch) | DNA binder FP inconclusive
C[C@@H]1CN([C@H](C)CO)S(=O)(=O)c2ccc(C#CC(C)(C)O)cc2O[C@@H]1CN(C)C(=O)CC1CC1	none
CCOC(=O)C(C)Oc1cccc2c(=O)n(CC(=O)NCc3ccccc3)ccc12 (stereo unspecified)	none (no result: E-sel inducer)
Cc1ccc(S(=O)(=O)N(C)C[C@H]2Oc3c(NC(=O)c4cc(C)nn4C)cccc3C(=O)N([C@H](C)CO)C[C@@H]2C)cc1	none (no result: AF4-AF9 inh, RAD54 branch, RAD52 anneal inh)
CC1CCN(CC(=O)Nc2ccc(N3CCCCCC3)cc2)CC1	AF4-AF9 inh 53, RAD52 anneal inh 75 (no result: E-sel inducer, RAD54 branch) | AlphaScreen intf 12µM | DNA binder FP inactive
Cc1ccc2c(=O)c(CN3CCCCCC3)c(C)[nH]c2c1C	none (no result: E-sel inducer) | DNA binder FP inactive
COc1cccc(OCC(O)CN2CCC(CN3C(=O)c4cccc5cccc(c45)C3=O)CC2)c1 (stereo unspecified)	AF4-AF9 inh 34, RAD52 anneal inh 86 (no result: E-sel inducer, RAD54 branch) | AlphaScreen intf inactive | DNA binder FP inactive
CSc1ccc2c(c1)N(CCC1CCCCN1C)c1ccccc1S2 (stereo unspecified)	AF4-AF9 inh 39, RAD52 anneal inh 51 (no result: GSIS activator, Ecoli rRNA inh) | DNA binder FP inactive
Cc1cc(C)c2nc(NCCCNC(=S)NCCCN(C)C)c(C#N)cc2c1	RAD52 anneal inh 94 (no result: E-sel inducer, RAD54 branch) | DNA binder FP inactive
Cc1noc(C)c1NC(=O)Nc1ccc2c(c1)C(=O)N([C@@H](C)CO)C[C@@H](C)[C@@H](CN(C)C)OCCCC[C@H](C)O2	none
O=C(NC1CCCC1)N1CC(=O)N2[C@H](CO)[C@@H](c3ccc(-c4cccc(F)c4)cc3)[C@@H]2C1	none (no result: RAD54 branch)
CO[C@@H]1CN(C)C(=O)c2ccc(NC(=O)C3CC3)cc2OC[C@@H](C)N(C(=O)CN2CCOCC2)C[C@@H]1C	none
CCOc1ccc(NC(=O)COc2ccc(N3CC(C(N)=O)CC3=O)cc2)cc1 (stereo unspecified)	none
COCc1[nH]nc2c1C(c1cccc(C(F)(F)F)c1)N(c1ccc(OC)cc1)C2=O (stereo unspecified)	none (no result: AF4-AF9 inh, RAD54 branch)
COc1cc(C(=O)NC2CCN(C)CC2)ccc1Nc1ncc2c(n1)N(CCc1ccccc1)CCC(=O)N2C	RAD52 anneal inh 81 | DNA binder FP inactive
Fc1ccc(COc2cccc3cccnc23)cc1	none (no result: E-sel inducer, RAD54 branch)
CCCCCN=C(N)N/N=C/c1c[nH]c2ccc(OC)cc12	AF4-AF9 inh 35, RAD52 anneal inh 56 (no result: GSIS activator, Ecoli rRNA inh) | AlphaScreen intf inactive | DNA binder FP inactive
CN(C)CCc1cc2c(c3c1ccc1ccccc13)OCO2	RAD54 branch 95, RAD52 anneal inh 100 (no result: GSIS activator) | DNA binder FP 37µM
C[C@H](CO)N1C[C@H](C)[C@H](CN(C)S(C)(=O)=O)OCCCC[C@H](C)Oc2ccc(NS(C)(=O)=O)cc2C1=O	none (no result: AF4-AF9 inh, RAD52 anneal inh)
O=C(C[C@H]1CC[C@@H](NC(=O)C2CCOCC2)[C@@H](CO)O1)NCc1ccncc1	none (no result: RAD54 branch)
Oc1ccccc1C=NCCN=Cc1ccccc1O	none (no result: RAD54 branch)
Cc1ccc2cc(C#N)c(NCCNC(=S)NCCCN(C)C)nc2c1C	RAD52 anneal inh 100 (no result: E-sel inducer, RAD54 branch) | DNA binder FP inactive
CCC(=O)N1C[C@@H]2[C@H](c3ccccc31)[C@H](CO)N2Cc1ccccc1F	none
N=C(N)c1ccc(/C=C/c2ccc(C(=N)N)cc2O)cc1	AF4-AF9 inh 61, RAD52 anneal inh 97 (no result: RAD54 branch) | AlphaScreen intf inactive | DNA binder FP inactive
Cc1nn(C(C)C(=O)c2cccc(Cl)c2)c(C)c1[N+](=O)[O-] (stereo unspecified)	none (no result: E-sel inducer, RAD54 branch)
CCCc1nnc(NC(=S)Nc2ccccc2)s1	none (no result: E-sel inducer, RAD54 branch)
C[C@@H]1CCCCO[C@@H](CN(C)C(=O)Nc2cccc3ccccc23)[C@@H](C)CN([C@@H](C)CO)C(=O)c2cc(NC(=O)Nc3cccc4ccccc34)ccc2O1	none
COc1ccc(-c2nc(CN3CCN(c4cc(C)nc(C)c4)CC3)c(C)o2)c2ccccc12	AF4-AF9 inh 26, RAD52 anneal inh 82 | DNA binder FP inactive
CCCNC1=CC(=O)CC(C)(C)C1	RAD52 anneal inh 98 (no result: GSIS activator, E-sel inducer, RAD54 branch) | DNA binder FP inactive
O=c1c2c(-c3ccccc3)csc2nc2c3ccccc3c(NCCN3CCOCC3)nn12	RAD52 anneal inh 87 (no result: RAD54 branch) | DNA binder FP inactive
Cc1cc(C)c2nc3nc(C)c(C)cc3c(N)c2c1	RAD52 anneal inh 91 (no result: E-sel inducer, RAD54 branch) | DNA binder FP 62µM
Oc1ccccc1C=NCCN1CCN(CCN=Cc2ccccc2O)C1c1ccccc1O (stereo unspecified)	AF4-AF9 inh 30, RAD52 anneal inh 66 | AlphaScreen intf inactive | DNA binder FP inactive
CN1CCN(c2nc(-c3ccccc3O)nc3ccccc23)CC1	RAD52 anneal inh 53 (no result: RAD54 branch) | DNA binder FP inactive
Cc1ccc2nc(-c3ccc(NC(=S)NC4CC(C)(C)NC(C)(C)C4)cc3)sc2c1	AF4-AF9 inh 45, RAD52 anneal inh 95 | AlphaScreen intf inactive | DNA binder FP inactive
CC(C)NC(=O)N1CC(c2ccccc2)C(c2ccc(Cl)cc2)=N1 (stereo unspecified)	RAD52 anneal inh 97 | DNA binder FP inactive
CC1CN(C)C(C)c2c1oc1ccc(N)cc21 (stereo unspecified)	AF4-AF9 inh 35, RAD52 anneal inh 95 (no result: RAD54 branch) | AlphaScreen intf inactive | DNA binder FP inactive
O=C(c1ccc(Cn2c(=S)[nH]c3ccc(N4CCOCC4)cc3c2=O)cc1)N1CCC(N2CCCCC2)CC1	RAD52 anneal inh 87 (no result: RAD54 branch) | DNA binder FP inactive
Cc1c(Cc2ccc3c(c2)OCO3)sc(NC(=O)c2cccc3ccccc23)c1C(N)=O	none (no result: E-sel inducer)
O=C(CNC1CCCC1)Nc1ccc(N2CCCCCC2)cc1	AF4-AF9 inh 44, RAD52 anneal inh 78 (no result: E-sel inducer, RAD54 branch) | DNA binder FP inactive
C[C@@H]1CN([C@@H](C)CO)C(=O)Cc2cc(NC(=O)CCC(F)(F)F)ccc2O[C@@H]1CN(C)Cc1ccc(C(=O)O)cc1	none (no result: E-sel inducer)
COc1ccc2c(c1)c[n+](C)c1c3cc(OC)c(OC)cc3ccc21	RAD52 anneal inh 109 (no result: GSIS activator, RAD54 branch) | DNA binder FP 36µM
CSc1ccc2c(c1)C(N1CCN(C)CC1)Cc1ccc(F)cc1S2 (stereo unspecified)	Ecoli rRNA inh -48, RAD52 anneal inh 51 (no result: AF4-AF9 inh) | DNA binder FP inactive
CCN(Cc1ccccc1)c1ccc(/C=N/N=C(N)N)cc1	AF4-AF9 inh 53, RAD52 anneal inh 92 (no result: GSIS activator, E-sel inducer) | AlphaScreen intf 10µM | DNA binder FP inactive
O=C1c2ccccc2C(=O)c2c(NCCCN(CCO)CCO)cccc21	AF4-AF9 inh inconclusive, RAD52 anneal inh 93 (no result: E-sel inducer, RAD54 branch) | DNA binder FP 4.3µM
Cc1noc(C)c1NC(=O)N(C)C[C@H]1Oc2ccc(NS(=O)(=O)c3c(C)noc3C)cc2C(=O)N([C@@H](C)CO)C[C@H]1C	none (no result: AF4-AF9 inh, RAD54 branch, RAD52 anneal inh)
CCCc1ccc(S(=O)(=O)Nc2ccc(C)c(NS(C)(=O)=O)c2)cc1	none (no result: AF4-AF9 inh)
COc1cc2c[n+](C)c3c4ccccc4ccc3c2cc1OC	RAD52 anneal inh 104 (no result: E-sel inducer, Ecoli rRNA inh, RAD54 branch) | DNA binder FP inconclusive
